Test results reported in ChEMBL document CHEMBL4689842, “EUbOPEN Chemogenomics Library wave 1” (2021).
Several values for one entry are separate records, joined by “and”; a condition that tells them apart may be missing. Equal entries are not always repeated.

Assays:
Format in all cases: toxicity, cell-based
Fibroblast [1] = assay: Incucyte cell viability with human fibroblast; settings: 10 µM, compound concentration 10 uM; note: filed as whole numbers so only -1 and 0 and 1 occur
U2OS [2] = assay: Multiplex assay against U2OS; settings: human, 10 µM, compound concentration 10 uM
Method in brief: (§1)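 Per cents of healthy-nucleus cells form the tubulin, mitochondrial-mass and membrane-permeability phenotype values. Live cells were stained at seeding with Hoechst33342, BioTracker Green Microtubule Cytoskeleton Dye, MitoTracker Red and Annexin V Alexa Fluor 680. After compound addition they were imaged on a CQ1 microscope at 37°C and 5% CO2, and CellPathfinder machine-learning gating split them into Hoechst high-intensity objects or normal cells, normal cells into healthy, pyknosed or fragmented nuclei, and pyknosed cells into mitotic or apoptotic.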

U2OS [3] = assay: Incucyte cell viability with U2OS; settings: human, 10 µM, compound concentration 10 uM; note: filed as whole numbers so only -1 and 0 and 1 occur
HEK-293T [4] = assay: Multiplex assay against HEK293T; settings: human, 10 µM, compound concentration 10 uM; method in brief: as §1;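 for Population Tubulin-Different-Phenotype (%): share of the cells with healthy nuclei that show this phenotype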
Fibroblast [5] = assay: Multiplex assay against human fibroblast; settings: 10 µM, compound concentration 10 uM; method in brief: as §1
HEK-293T [6] = assay: Incucyte cell viability with HEK293T; settings: human, 10 µM, compound concentration 10 uM; note: filed as whole numbers so only -1 and 0 and 1 occur
[7] = 0 h, replicate number 1, timepoint 0 hours
[8] = 12 h, replicate number 1, timepoint 12 hours
[9] = 18 h, replicate number 1, timepoint 18 hours
[10] = 24 h, replicate number 1, timepoint 24 hours

CN1CCN(Cc2ccc(-c3cnc4[nH]cc(-c5ccc6[nH]ccc6c5)c4c3)cc2)CC1
Growth Rate (Fibroblast [1]; [7]): 0
Growth Rate (Fibroblast [1]; [8]): 0
Growth Rate (Fibroblast [1]; [9]): 0
Growth Rate (Fibroblast [1]; [10]): 0
Population Apoptotic (%) (U2OS [2]; 12 h, replicate 1): 81% and 75%
Population Hoechst High Intensity Objects (%) (U2OS [2]; 12 h, replicate 1): 11% and 4% and 8%
Population Membrane Permeable-Phenotype (%) (U2OS [2]; 12 h, replicate 1): 87% and 74% and 69%
Population Mitochondria Different-Phenotype (%) (U2OS [2]; 12 h, replicate 1): 64% and 37%
Population Mitotic Cells (%) (U2OS [2]; 12 h, replicate 1): 18% and 24% and 25%
Population Normal (%) (U2OS [2]; 12 h, replicate 1): 88% and 95% and 91%
Total Cell Count (U2OS [2]; 12 h, replicate 1): 171 and 167 and 190
Population Fragmented Nuclei (%) (U2OS [2]; 12 h, replicate 2): 17% and 14% and 13%
Population Hoechst High Intensity Objects (%) (U2OS [2]; 12 h, replicate 2): 6% and 15%
Population Membrane Permeable-Phenotype (%) (U2OS [2]; 12 h, replicate 2): 40% and 72% and 63%
Population Mitochondria Different-Phenotype (%) (U2OS [2]; 12 h, replicate 2): 100% and 96% and 36%
Population Normal (%) (U2OS [2]; 12 h, replicate 2): 94% and 84%
Total Cell Count (U2OS [2]; 12 h, replicate 2): 76 and 116 and 120
Population Apoptotic (%) (U2OS [2]; 24 h, replicate 1): 98% and 93% and 64%
Population Membrane Permeable-Phenotype (%) (U2OS [2]; 24 h, replicate 1): 100% and 90% and 39%
Population Normal (%) (U2OS [2]; 24 h, replicate 1): 90% and 76% and 93%
Total Cell Count (U2OS [2]; 24 h, replicate 1): 166 and 199 and 279
Population Apoptotic (%) (U2OS [2]; 24 h, replicate 2): 95% and 100% and 66%
Population Membrane Permeable-Phenotype (%) (U2OS [2]; 24 h, replicate 2): 40%
Population Mitochondria Different-Phenotype (%) (U2OS [2]; 24 h, replicate 2): 39%
Population Normal (%) (U2OS [2]; 24 h, replicate 2): 81% and 66% and 89%
Population Tubulin-Different-Phenotype (%) (U2OS [2]; 24 h, replicate 2): 18%
Total Cell Count (U2OS [2]; 24 h, replicate 2): 122 and 91 and 140
Population Apoptotic (%) (U2OS [2]; 48 h, replicate 1): 100%
Population Fragmented Nuclei (%) (U2OS [2]; 48 h, replicate 1): 31%
Population Healthy Nuclei (%) (U2OS [2]; 48 h, replicate 1): 2%
Population Hoechst High Intensity Objects (%) (U2OS [2]; 48 h, replicate 1): 14%
Population Membrane Permeable-Phenotype (%) (U2OS [2]; 48 h, replicate 1): 66%
Population Mitochondria Different-Phenotype (%) (U2OS [2]; 48 h, replicate 1): 100%
Population Mitotic Cells (%) (U2OS [2]; 48 h, replicate 1): 0%
Population Normal (%) (U2OS [2]; 48 h, replicate 1): 85%
Population Pyknosed Nuclei (%) (U2OS [2]; 48 h, replicate 1): 66%
Population Tubulin-Different-Phenotype (%) (U2OS [2]; 48 h, replicate 1): 100%
Total Cell Count (U2OS [2]; 48 h, replicate 1): 148
Population Fragmented Nuclei (%) (U2OS [2]; 48 h, replicate 2): 8%
Population Healthy Nuclei (%) (U2OS [2]; 48 h, replicate 2): 64%
Population Hoechst High Intensity Objects (%) (U2OS [2]; 48 h, replicate 2): 24%
Population Membrane Permeable-Phenotype (%) (U2OS [2]; 48 h, replicate 2): 100%
Population Normal (%) (U2OS [2]; 48 h, replicate 2): 75%
Population Pyknosed Nuclei (%) (U2OS [2]; 48 h, replicate 2): 27%
Population Tubulin-Different-Phenotype (%) (U2OS [2]; 48 h, replicate 2): 95%
Total Cell Count (U2OS [2]; 48 h, replicate 2): 80
Growth Rate (U2OS [3]; 0 h, replicate number 2, timepoint 0 hours): 0
Growth Rate (U2OS [3]; [8]): 1
Growth Rate (U2OS [3]; [9]): 0
Growth Rate (U2OS [3]; [10]): 0
Population Fragmented Nuclei (%) (HEK-293T [4]; 12 h, replicate 1): 11% and 13% and 21%
Population Hoechst High Intensity Objects (%) (HEK-293T [4]; 12 h, replicate 1): 16% and 24% and 18%
Population Membrane Permeable-Phenotype (%) (HEK-293T [4]; 12 h, replicate 1): 20% and 12% and 28%
Population Normal (%) (HEK-293T [4]; 12 h, replicate 1): 83% and 75% and 81%
Population Pyknosed Nuclei (%) (HEK-293T [4]; 12 h, replicate 1): 59% and 81%
Population Membrane Permeable-Phenotype (%) (HEK-293T [4]; 12 h, replicate 2): 0% and 15%
Population Normal (%) (HEK-293T [4]; 12 h, replicate 2): 87% and 97%
Population Tubulin-Different-Phenotype (%) (HEK-293T [4]; 12 h, replicate 2): 66% and 53% and 95%
Population Fragmented Nuclei (%) (HEK-293T [4]; 24 h, replicate 1): 16%
Population Hoechst High Intensity Objects (%) (HEK-293T [4]; 24 h, replicate 1): 29% and 32% and 15%
Population Membrane Permeable-Phenotype (%) (HEK-293T [4]; 24 h, replicate 1): 11% and 15%
Population Normal (%) (HEK-293T [4]; 24 h, replicate 1): 70% and 67% and 84%
Population Membrane Permeable-Phenotype (%) (HEK-293T [4]; 24 h, replicate 2): 0% and 8% and 9%
Population Normal (%) (HEK-293T [4]; 24 h, replicate 2): 78% and 93%
Population Apoptotic (%) (HEK-293T [4]; 48 h, replicate 1): 90%
Population Fragmented Nuclei (%) (HEK-293T [4]; 48 h, replicate 1): 29%
Population Healthy Nuclei (%) (HEK-293T [4]; 48 h, replicate 1): 3%
Population Hoechst High Intensity Objects (%) (HEK-293T [4]; 48 h, replicate 1): 31%
Population Membrane Permeable-Phenotype (%) (HEK-293T [4]; 48 h, replicate 1): 0%
Population Mitotic Cells (%) (HEK-293T [4]; 48 h, replicate 1): 9%
Population Normal (%) (HEK-293T [4]; 48 h, replicate 1): 68%
Population Pyknosed Nuclei (%) (HEK-293T [4]; 48 h, replicate 1): 66%
Population Tubulin-Different-Phenotype (%) (HEK-293T [4]; 48 h, replicate 1): 80%
Total Cell Count (HEK-293T [4]; 48 h, replicate 1): 216
Population Apoptotic (%) (HEK-293T [4]; 48 h, replicate 2): 96%
Population Fragmented Nuclei (%) (HEK-293T [4]; 48 h, replicate 2): 17%
Population Healthy Nuclei (%) (HEK-293T [4]; 48 h, replicate 2): 7%
Population Hoechst High Intensity Objects (%) (HEK-293T [4]; 48 h, replicate 2): 18%
Population Membrane Permeable-Phenotype (%) (HEK-293T [4]; 48 h, replicate 2): 22%
Population Mitochondria Different-Phenotype (%) (HEK-293T [4]; 48 h, replicate 2): 100%
Population Mitotic Cells (%) (HEK-293T [4]; 48 h, replicate 2): 3%
Population Normal (%) (HEK-293T [4]; 48 h, replicate 2): 81%
Population Pyknosed Nuclei (%) (HEK-293T [4]; 48 h, replicate 2): 75%
Population Tubulin-Different-Phenotype (%) (HEK-293T [4]; 48 h, replicate 2): 100%
Total Cell Count (HEK-293T [4]; 48 h, replicate 2): 158
Population Apoptotic (%) (Fibroblast [5]; 12 h, replicate 1): 47% and 85%
Population Fragmented Nuclei (%) (Fibroblast [5]; 12 h, replicate 1): 27% and 39% and 35%
Population Hoechst High Intensity Objects (%) (Fibroblast [5]; 12 h, replicate 1): 8% and 16% and 10%
Population Normal (%) (Fibroblast [5]; 12 h, replicate 1): 91% and 83% and 89%
Total Cell Count (Fibroblast [5]; 12 h, replicate 1): 208 and 291 and 107
Population Apoptotic (%) (Fibroblast [5]; 12 h, replicate 2): 50% and 73%
Population Mitotic Cells (%) (Fibroblast [5]; 12 h, replicate 2): 50% and 26%
Population Normal (%) (Fibroblast [5]; 12 h, replicate 2): 69% and 64% and 94%
Total Cell Count (Fibroblast [5]; 12 h, replicate 2): 113 and 71 and 76
Population Apoptotic (%) (Fibroblast [5]; 24 h, replicate 1): 73% and 68% and 81%
Population Fragmented Nuclei (%) (Fibroblast [5]; 24 h, replicate 1): 50% and 59% and 47%
Population Hoechst High Intensity Objects (%) (Fibroblast [5]; 24 h, replicate 1): 16% and 23% and 25%
Population Mitotic Cells (%) (Fibroblast [5]; 24 h, replicate 1): 26% and 31% and 18%
Population Normal (%) (Fibroblast [5]; 24 h, replicate 1): 83% and 76% and 75%
Population Apoptotic (%) (Fibroblast [5]; 24 h, replicate 2): 50% and 100%
Population Healthy Nuclei (%) (Fibroblast [5]; 24 h, replicate 2): 24% and 25% and 11%
Population Hoechst High Intensity Objects (%) (Fibroblast [5]; 24 h, replicate 2): 26% and 33% and 52%
Population Normal (%) (Fibroblast [5]; 24 h, replicate 2): 73% and 66% and 47%
Total Cell Count (Fibroblast [5]; 24 h, replicate 2): 136 and 91 and 73
Population Fragmented Nuclei (%) (Fibroblast [5]; 48 h, replicate 1): 75%
Population Healthy Nuclei (%) (Fibroblast [5]; 48 h, replicate 1): 13%
Population Hoechst High Intensity Objects (%) (Fibroblast [5]; 48 h, replicate 1): 28%
Population Membrane Permeable-Phenotype (%) (Fibroblast [5]; 48 h, replicate 1): 41%
Population Normal (%) (Fibroblast [5]; 48 h, replicate 1): 71%
Population Pyknosed Nuclei (%) (Fibroblast [5]; 48 h, replicate 1): 10%
Population Tubulin-Different-Phenotype (%) (Fibroblast [5]; 48 h, replicate 1): 58%
Total Cell Count (Fibroblast [5]; 48 h, replicate 1): 121
Population Apoptotic (%) (Fibroblast [5]; 48 h, replicate 2): 100%
Population Fragmented Nuclei (%) (Fibroblast [5]; 48 h, replicate 2): 79%
Population Healthy Nuclei (%) (Fibroblast [5]; 48 h, replicate 2): 11%
Population Hoechst High Intensity Objects (%) (Fibroblast [5]; 48 h, replicate 2): 40%
Population Membrane Permeable-Phenotype (%) (Fibroblast [5]; 48 h, replicate 2): 0%
Population Mitochondria Different-Phenotype (%) (Fibroblast [5]; 48 h, replicate 2): 0%
Population Mitotic Cells (%) (Fibroblast [5]; 48 h, replicate 2): 0%
Population Normal (%) (Fibroblast [5]; 48 h, replicate 2): 59%
Population Pyknosed Nuclei (%) (Fibroblast [5]; 48 h, replicate 2): 8%
Population Tubulin-Different-Phenotype (%) (Fibroblast [5]; 48 h, replicate 2): 50%
Total Cell Count (Fibroblast [5]; 48 h, replicate 2): 57
Growth Rate (HEK-293T [6]; [7]): 0
Growth Rate (HEK-293T [6]; 6 h, replicate number 2, timepoint 6 hours): 0
Growth Rate (HEK-293T [6]; [8]): 0
Growth Rate (HEK-293T [6]; [9]): 0
Growth Rate (HEK-293T [6]; [10]): 0
